Screens deposited in PubChem by Sanford-Burnham Center for Chemical Genomics.
bIAP inh: blocks bovine intestinal alkaline phosphatase activity; purified bovine IAP, CDP-star luminescence, 30 min; 190,000 tested, under 10 active; inhibition, % at 20 µM;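 active = over 50% inhibition of intestinal alkaline phosphatase at 20 µM in the single-dose screen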
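test system = bovine IAP enzyme | medium = DEA buffer 100 mM, pH 9.8, with MgCl2 1.0 mM, ZnCl2 0.02 mM | detection = luminescence | dosing = single compound dose of 20 µM, 2% DMSO final | incubation = 30 min reaction at room temperature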
hIAP activ: human IAP activation; P09923; purified human IAP, CDP-Star luminescence, 30 min; stronger effect = higher value; 1 = vehicle-only enzyme, 0 = enzyme-free background; activation factor at 10 µM; 330,000 compounds, 0.16% hits; AID 2524;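 active = activation factor of the enzyme at least 2-fold when tested at 20 µM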
Target sequence (P09923 whole entry, looked up): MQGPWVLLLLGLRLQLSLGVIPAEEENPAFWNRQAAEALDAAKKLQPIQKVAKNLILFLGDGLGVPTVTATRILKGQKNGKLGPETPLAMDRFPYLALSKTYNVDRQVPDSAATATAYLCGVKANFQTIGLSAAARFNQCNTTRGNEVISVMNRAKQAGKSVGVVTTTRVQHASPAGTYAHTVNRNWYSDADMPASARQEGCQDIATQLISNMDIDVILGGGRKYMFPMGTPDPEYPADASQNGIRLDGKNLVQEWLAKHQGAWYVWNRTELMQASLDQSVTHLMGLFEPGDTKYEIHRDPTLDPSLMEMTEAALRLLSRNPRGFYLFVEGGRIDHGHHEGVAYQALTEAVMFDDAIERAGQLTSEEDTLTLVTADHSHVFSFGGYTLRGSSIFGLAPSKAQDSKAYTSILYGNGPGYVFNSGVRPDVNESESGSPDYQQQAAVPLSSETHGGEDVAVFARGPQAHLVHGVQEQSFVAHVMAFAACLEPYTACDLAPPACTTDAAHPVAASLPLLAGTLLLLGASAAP
hIAP block: blocks human intestinal alkaline phosphatase; purified IAP, CDP-Star luminescence, 30 min; 330,000 compounds, 0.12% hits; inhibition, % at 10 µM; AID 2544; P09923;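 active = inhibition reaching a set limit with compound at 10 µM in the primary screen, cut at about 35% in these data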;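 note: plate controls were DMSO wells with enzyme for no effect and no-enzyme buffer wells for full effect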
mIAP act: mouse IAP activation; 330,000 compounds, 0.24% hits; muIAP, CDP-Star luminescence, 30 min; stronger effect = higher value; 1 = vehicle-only enzyme signal, 0 = enzyme-free wells; AID 2805; activation factor at 10 µM;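 active = activation factor of at least 2 at 20 µM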
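Assay system: mouse IAP enzyme; Reagent: CDP-Star chemiluminescent phosphatase substrate; Compound: DMSO-dissolved test compounds; Incubation: 30 min, room temperature; Technique: luminescence from enzymatic CDP-Star hydrolysis; Controls: DMSO-only wells and no-enzyme negative control.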
bIAP activator: increases bovine intestinal alkaline phosphatase activity | purified bovine IAP, CDP-star luminescence, 30 min; stronger effect = higher value; fold of DMSO-control signal, blank-subtracted | activation factor at 20 µM | 200,000 compounds, 0.17% hits;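 active = activation factor of 2 or more at 20 µM, a signal rise over negative controls twice the positive control's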
mIAP block: blocks mouse intestinal alkaline phosphatase | 330,000 compounds, 0.2% hits | inhibition, % at 10 µM | purified mouse IAP, CDP-Star luminescence, 30 min;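 active = inhibition of at least 40% at 10 µM in the primary screen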;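 note: plate controls were DMSO with enzyme for no effect and no enzyme wells for full effect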
hIAP act confirm: human IAP activation confirmation; shares compounds with hIAP activ; purified IAP, CDP-Star luminescence, 30 min; stronger effect = lower value; activation (%Activity, negative = activation), % at 8.3 µM; AID 434926; 880 compounds, 10% hits;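 active = at least twofold enzyme activation in any of six single-dose repeats, which the averaged readout prints as negative percent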
* = called active by the depositor; nt = no result shown. Rows were chosen to be rich in hits. Some 0.77% of all compounds tested hit in one or more screens of this group.

SMILES	bIAP inh	hIAP activ	hIAP block	mIAP act	bIAP activator	mIAP block	hIAP act confirm
COc1ccc(Cc2nc3ccc(C(=O)NC(C)Cc4ncccc4C)cc3o2)cc1OC (centres undefined)	nt	0.896	10.4	0.974	nt	2.6	nt
CCC(C)c1ccc(C(C)NC(=S)NC2CCCCC2)cc1 (centres undefined)	nt	3.56*	-256.0	4.7*	nt	-370.0	-71.6
O=C(CN1C(=O)c2ccccc2S1(=O)=O)c1ccc(F)c(F)c1	nt	0.976	2.4	0.977	nt	2.3	nt
CSc1ccccc1NC(=O)c1csc(C)c1	nt	0.649	35.1*	0.999	nt	0.1	-54.9
COc1ccc(C(=O)OCC(=O)NCc2ccccc2)c(OC)c1OC	1.9	1.05	-5.0	0.966	1	3.4	nt
CC1CCCN(C(C(=O)Nc2ccc3c(c2)OCCO3)c2ccccc2)C1 (centres undefined)	-13.2	0.999	0.1	1.22	1.1	-22.0	nt
CCOc1ccccc1CN1CCC(n2nccc2NC(=O)CCc2ccccc2)CC1	nt	2.15*	-114.6	1.36	nt	-35.9	26.6
Cc1nc2c3cnn(-c4ccc(C)c(C)c4)c3ncn2n1	5.8	0.256	74.4*	1.05	0.9	-4.7	-27.4
Cn1c(C(=O)N2CCCC(C(=O)NCc3cccs3)C2)cc2sccc21 (centres undefined)	4.7	0.622	37.8*	0.96	1	4.0	-50.2
CCc1ccc(N=C2N=C(N)c3ccccc32)cc1	8.5	0.624	37.6*	0.96	0.9	4.0	21.2
COc1ccc(C(=O)NC(=S)NNC(=O)c2ccccc2O)cc1	nt	2.34*	-133.9	0.733	nt	26.7	-7.9
O=C(Nc1ccc(Cl)c(Cl)c1)Oc1ccc(NC(=O)c2ccco2)cc1	-0.4	2*	-100.3	2.2*	1	-119.9	-70.1
O=C(/C=C/c1ccc(-c2cccc([N+](=O)[O-])c2)o1)N1CCOCC1	nt	0.989	1.1	0.922	nt	7.7	nt
Cc1cc(C)c2nc(SCC(=O)NNC(=O)c3ccco3)c(C)cc2c1	-8.5	2.03*	-103.3	0.966	1.1	3.4	-58.7*
CN(C)S(=O)(=O)c1cccc(NC(=S)NNC(=O)c2cc3ccccc3cc2O)c1	nt	2.65*	-164.7	0.9	nt	10.0	72.3
CN(N=Nc1ccc([N+](=O)[O-])cc1)c1ccccc1	6.1	0.848	15.2	0.806	0.9	19.4	nt
CCCCNC(=O)N(O)C1N(/N=C/c2cccs2)C(=S)SC1(C)C (centres undefined)	nt	0.639	36.1*	0.999	nt	0.1	-1.8
Cc1cc(=O)[nH]c(SCC(=O)c2ccc(O)c(O)c2)n1	nt	0.567	43.3*	0.67	nt	33.0	5.7
O=C(COc1ccccc1Cl)NNC(=O)c1ccc2c(=O)n3c(nc2c1)CCC3	nt	1.22	-22.4	0.972	nt	2.8	nt
C=CCNc1cc(F)ccc1S(=O)(=O)NCC=C	nt	nt	nt	0.995	nt	0.5	nt
Cn1c(=O)[nH]c(=O)c2c1nc(NCCCO)n2Cc1ccc(F)cc1	4.1	1.13	-13.0	1.04	1	-3.7	nt
Cc1cccc2sc(N(CCN(C)C)C(=O)C3CCN(S(=O)(=O)c4cccs4)CC3)nc12	nt	0.895	10.5	0.981	nt	1.9	nt
Cn1ncc2c1ncn1nc(CCc3ccccc3)nc21	29.0	0.612	38.8*	0.921	0.7	7.9	-18.2
O=C(NCC1CCCO1)C(=O)N/N=C/c1cc(Cl)ccc1O (centres undefined)	nt	2*	-100.3	1.08	nt	-8.1	-15.5
CCN(CC)c1ccc2cc(-c3nc4ccccc4[nH]3)c(=O)oc2c1	-68.2	0.851	14.9	1.4	1.7	-39.9	nt
SMILES	bIAP inh	hIAP activ	hIAP block	mIAP act	bIAP activator	mIAP block	hIAP act confirm
Cc1occc1C(=O)NNC(=S)Nc1cccc([N+](=O)[O-])c1	-22.6	2.11*	-110.9	0.908	1.2	9.2	-6.8
COc1ccc(N2CCN(C(=O)CCC(=O)NNc3nc4ccccc4c4nc(C)nn34)CC2)cc1	nt	1.99	-99.3	0.99	nt	1.0	nt
COc1ccc(S(=O)(=O)NNC(=O)C(=O)NNc2ccccn2)cc1	nt	3.02*	-202.0	0.854	nt	14.6	5.8
O=C(Nc1ccc(F)cc1F)c1cc(-c2ccco2)nc2ccccc12	nt	0.92	8.0	0.858	nt	14.2	nt
O=C(OCC(=O)N1CCN(c2ccccc2)CC1)C1CCCN1S(=O)(=O)c1ccc(Cl)cc1 (centres undefined)	nt	0.936	6.4	0.88	nt	12.0	nt
COc1ccc(C(=O)NCCCN(C)CCCNC(=O)c2ccc(OC)cc2)cc1	nt	1.03	-3.5	1.01	nt	-1.0	nt
CC(C)(C)c1ccc(C(=O)Nc2ccc(CN3CCS(=O)(=O)CC3)cc2)cc1	nt	0.614	38.6*	0.963	nt	3.7	-53.6
COc1cc(C(=O)NNC(=O)c2cc(-c3ccccc3)n[nH]2)cc(OC)c1C	nt	2.49*	-149.4	1.06	nt	-6.0	-42.3
O=C1CC(c2ccccc2)n2nc(NC(=O)c3ccccn3)nc2N1 (centres undefined)	-68.1	2.37*	-136.7	1.05	1.7	-4.9	9.4
COc1ccc(N=Cc2sc3ccccc3c2Cl)cc1	4.4	0.622	37.8*	0.988	1	1.2	-34.2
COc1cc(C2c3c(-c4cc(Cl)c(C)cc4O)n[nH]c3C(=O)N2Cc2cccnc2)ccc1O (centres undefined)	-3.7	1.82	-81.7	0.938	1	6.2	nt
COc1ccc(C(C(=O)NC2CCCC2)N(Cc2cccnc2)C(=O)Cc2cccs2)cc1OC (centres undefined)	nt	1.07	-7.4	1.01	nt	-0.9	nt
Cc1nnc(SCC(=O)NNC(=O)c2ccccc2)n1N	nt	1.03	-3.4	0.931	nt	6.9	nt
C#CCOCCOCCOCCNc1nc(N2CCN(C(=O)CCCCCCCCCCNC(=O)[C@H](CO)n3cc(CCCCCN)nn3)CC2)nc(N2CCN(C(=O)CCCCCCCCCCNC(=O)[C@H](CCCN=C(N)N)n3cc(C[C@@H](C)CC)nn3)CC2)n1	nt	0.985	1.5	1.52	nt	-51.7	nt
CC[n+]1ccccc1/C=C1\Sc2ccc(C)cc2N1C	nt	1.09	-9.3	0.912	nt	8.8	nt
O=c1cc(-c2ccccc2)[nH]n1-c1nc2ccccc2[nH]1	-63.5	2.02*	-101.9	0.906	1.6	9.4	-58.4*
Brc1ccc2[nH]c3c(NCc4ccccn4)ncnc3c2c1	nt	1.23	-22.7	1.22	nt	-22.0	nt
COC(=O)c1ccc(NC(=O)C2CC3CCC2C3)cc1 (centres undefined)	nt	0.938	6.2	1.07	nt	-6.9	nt
Cc1ccsc1/C=N/Nc1ncnc2nc[nH]c12	-23.8	2.26*	-126.3	0.966	1.2	3.4	-10.5
COc1ccc(NC(=O)c2cc(-c3cc(Cl)ccc3O)n[nH]2)c(OC)c1	nt	1.36	-36.4	0.981	nt	1.9	nt
O=C(NC1CCCCCC1)c1ccc(-n2cnnc2)cc1	nt	0.649	35.1*	1.02	nt	-2.1	-58.8*
CC(=O)N1c2ccc(S(=O)(=O)N3CCC(C(=O)Nc4cccc(Cl)c4)CC3)cc2CC1C (centres undefined)	nt	2*	-100.2	1.98	nt	-97.7	-63.6
c1ccc(COc2ccc(Nc3ncnc4nc[nH]c34)cc2)cc1	-26.0	2.44*	-144.2	1.09	1.3	-9.3	-22.5
Cc1ccc(CNC(=O)C2CCCN(c3cnccn3)C2)cc1 (centres undefined)	nt	1.02	-2.2	1.02	nt	-1.6	nt
O=C1c2ccccc2C(=O)N1Cc1ccc2c(c1)OCO2	7.8	2*	-100.4	1.05	0.9	-5.0	-25.7
